Assay results taken from ChEMBL document CHEMBL4402517, “Rational modification of Mannich base-type derivatives as novel antichagasic compounds: Synthesis, in vitro and in vivo evaluation” (Bioorg Med Chem, 2019).

Experiments:
[1] = test system: Vero; experiment: Cytotoxicity against African green monkey Vero cells measured after 72 hrs by MTT assay; type: cell-based; conditions: Chlorocebus sabaeus
How it was run: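 Log-phase Vero cells (0.8 × 10^4/well) in RPMI-1640 + 10% heat-inactivated FBS at 37 °C, 5% CO2 were exposed 72 h to serial dilutions (10.0–200.0 µM; stocks in DMSO). MTT was then added for 4 h and absorbance read. Quadruplicates, three experiments; IC50 by nonlinear regression.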

[2] = Selectivity index, ratio of IC50 for African green monkey Vero cells to IC50 for Trypanosoma cruzi MHOM/Pe/2011/Arequipa;DTU 5; type: toxicity; conditions: read-out: Selectivity Index
How it was run: (§1)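 SI = Vero IC50 / epimastigote IC50. Vero cells were grown in RPMI-1640 with 10% FBS, seeded at 0.8 × 10^4 cells/well, exposed to 10.0–200.0 µM for 72 h, then given MTT for 4 h. Epimastigotes were grown in MTL with 10% FBS at 28 °C, 5 × 10^5/mL, exposed to 6.3–50 µM for 48 h, then resazurin for 24 h (570/600 nm). IC50s came from nonlinear regression.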

[3] = test system: Trypanosoma cruzi; experiment: Antitrypanosomal activity against Trypanosoma cruzi MHOM/Pe/2011/Arequipa;DTU 5 epimastigotes measured after 72 hrs by Neubauer hemocytometer; type: functional, organism-based; conditions: MHOM/Pe/2011/Arequipa;DTU 5, 72 h
[4] = test system: Trypanosoma cruzi; experiment: Antitrypanosomal activity against Trypanosoma cruzi TINF/CH/1956/Tulahuen;DTU 6 epimastigotes measured after 72 hrs by Neubauer hemocytometer; type: functional, organism-based; conditions: TINF/CH/1956/Tulahuen;DTU 6, 72 h
[5] = Selectivity index, ratio of IC50 for African green monkey Vero cells to IC50 for Trypanosoma cruzi IRHOD/CO/2008/SN3;DTU 1; type: toxicity; conditions: read-out: Selectivity Index; how it was run: as §1
[6] = Selectivity index, ratio of IC50 for African green monkey Vero cells to IC50 for Trypanosoma cruzi TINF/CH/1956/Tulahuen;DTU 6; type: toxicity; conditions: read-out: Selectivity Index; how it was run: as §1
[7] = test system: Trypanosoma cruzi; experiment: Antitrypanosomal activity against Trypanosoma cruzi IRHOD/CO/2008/SN3;DTU 1 epimastigotes measured after 72 hrs by Neubauer hemocytometer; type: functional, organism-based; conditions: IRHOD/CO/2008/SN3;DTU 1, 72 h
[8] = test system: Trypanosoma cruzi; experiment: Antitrypanosomal activity against Trypanosoma cruzi MHOM/Pe/2011/Arequipa;DTU 5 amastigote forms measured after 72 hrs by Giemsa staining based assay; type: functional, organism-based; conditions: MHOM/Pe/2011/Arequipa;DTU 5, 72 h
How it was run: (§2)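 Vero cells (1 × 10^4/well, on coverslips) left to adhere 24 h at 37 °C, 5% CO2, then infected with trypomastigotes at MOI 10:1 for 24 h. Free parasites were removed by three PBS washes. Compounds at 3.1, 6.25, 12.5, 25 and 50 µM were incubated 72 h, and amastigotes were counted after Giemsa staining. Triplicates, two separate experiments; IC50 by nonlinear regression.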

[9] = Selectivity index, ratio of IC50 for African green monkey Vero cells to IC50 for Trypanosoma cruzi IRHOD/CO/2008/SN3;DTU 1 trypomastigote forms; type: toxicity; conditions: read-out: Selectivity Index
How it was run: (§3)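 Bloodstream trypomastigotes were taken from BALB/c mice by cardiac puncture and diluted in RPMI with 10% FBS at 2 × 10^6/mL. They were incubated with 3.1–50.0 µM for 24 h at 37 °C in 5% CO2 and counted in a Neubauer chamber. Triplicate, at least three experiments; nonlinear regression.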

[10] = Selectivity index, ratio of IC50 for African green monkey Vero cells to IC50 for Trypanosoma cruzi TINF/CH/1956/Tulahuen;DTU 6 trypomastigote forms; type: toxicity; conditions: read-out: Selectivity Index; how it was run: as §3
[11] = test system: Trypanosoma cruzi; experiment: Antitrypanosomal activity against Trypanosoma cruzi TINF/CH/1956/Tulahuen;DTU 6 amastigote forms measured after 72 hrs by Giemsa staining based assay; type: functional, organism-based; conditions: TINF/CH/1956/Tulahuen;DTU 6, 72 h; how it was run: as §2
[12] = test system: Trypanosoma cruzi; experiment: Antitrypanosomal activity against bloodstream trypomastigote stage of Trypanosoma cruzi IRHOD/CO/2008/SN3;DTU 1 isolated from parasite infected BALB/c Albino mouse cardiac cells after 24 hrs by Neubauer chamber based cell counting method; type: functional, organism-based; conditions: IRHOD/CO/2008/SN3;DTU 1, 24 h
How it was run: (§4)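 Bloodstream trypomastigotes were taken by cardiac puncture from infected BALB/c mice and diluted in RPMI + 10% heat-inactivated FBS. At 2 × 10^6/mL they were exposed to 3.1–50.0 µM (lower where needed) for 24 h at 37 °C, 5% CO2, and counted in a Neubauer chamber. Triplicates, at least three experiments; IC50 by nonlinear regression.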

[13] = test system: Trypanosoma cruzi; experiment: Antitrypanosomal activity against bloodstream trypomastigote stage of Trypanosoma cruzi MHOM/Pe/2011/Arequipa; DTU 5 isolated from parasite infected BALB/c Albino mouse cardiac cells after 24 hrs by Neubauer chamber based cell counting method; type: functional, organism-based; conditions: DTU 5, 24 h; how it was run: as §4
[14] = Selectivity index, ratio of IC50 for African green monkey Vero cells to IC50 for Trypanosoma cruzi IRHOD/CO/2008/SN3;DTU 1 amastigote forms; type: toxicity; conditions: read-out: Selectivity Index
How it was run: (§5)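 Vero cells (1 × 10^4/well) were infected with trypomastigotes at MOI 10:1 for 24 h and washed with PBS. They were then exposed to 3.1–50 µM for 72 h at 37 °C in 5% CO2, and amastigotes were counted after Giemsa staining. Triplicates in two determinations; nonlinear regression.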

[15] = test system: Trypanosoma cruzi; experiment: Trypanocidal activity against Trypanosoma cruzi trypomastigote form infected in African green monkey Vero cells assessed as ratio of infected cells at 50 uM measured after 72 hrs by Giemsa staining based assay relative to control; type: functional
How it was run: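 Vero cells (1 × 10^4/well, on coverslips) were infected with trypomastigotes at MOI 10:1 for 24 h and washed three times with PBS. They were treated at 3.1, 6.25, 12.5, 25 and 50 µM for 72 h at 37 °C in 5% CO2. Infected cells were counted after Giemsa staining. Triplicates, two separate determinations.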

[16] = Selectivity index, ratio of IC50 for African green monkey Vero cells to IC50 for Trypanosoma cruzi MHOM/Pe/2011/Arequipa; DTU 5 trypomastigote forms; type: toxicity; conditions: read-out: Selectivity Index; how it was run: as §3
[17] = test system: Trypanosoma cruzi; experiment: Trypanocidal activity against Trypanosoma cruzi TINF/CH/1956/Tulahuen;DTU 6 trypomastigote forms infected in BALB/c albino mouse measured after 24 hrs by Neubauer chamber method; conditions: TINF/CH/1956/Tulahuen;DTU 6, 24 h
[18] = Selectivity index, ratio of IC50 for African green monkey Vero cells to IC50 for Trypanosoma cruzi MHOM/Pe/2011/Arequipa; DTU 5 amastigote forms; type: toxicity; conditions: read-out: Selectivity Index; how it was run: as §5
[19] = test system: Trypanosoma cruzi; experiment: Antitrypanosomal activity against Trypanosoma cruzi IRHOD/CO/2008/SN3;DTU 1 amastigote forms measured after 72 hrs by Giemsa staining based assay; type: functional, organism-based; conditions: IRHOD/CO/2008/SN3;DTU 1, 72 h; how it was run: as §2
[20] = test system: Trypanosoma cruzi; experiment: Trypanocidal activity against Trypanosoma cruzi trypomastigote form infected in African green monkey Vero cells measured after 48 hrs by resazurin dye based assay; type: functional, organism-based
[21] = Selectivity index, ratio of IC50 for African green monkey Vero cells to IC50 for Trypanosoma cruzi TINF/CH/1956/Tulahuen;DTU 6 amastigote forms; type: toxicity; conditions: read-out: Selectivity Index; how it was run: as §5

Structure (SMILES) | IC50 [1] | selectivity ratio [2] | IC50 [3] | IC50 [4] | selectivity ratio [5] | selectivity ratio [6] | IC50 [7] | IC50 [8] | selectivity ratio [9] | selectivity ratio [10] | IC50 [11] | IC50 [12] | IC50 [13] | selectivity ratio [14] | Ratio [15] | selectivity ratio [16] | IC50 [17] | selectivity ratio [18] | IC50 [19] | IC50 [20] | also measured
COc1ccc(C(=O)CCNc2ccc(C(F)(F)F)cc2)cc1 | 32.6 µM | 1.8 | 17.8 µM | 24.6 µM | 0.4 | 1.3 | 76.1 µM | – | – | – | – | – | – | – | – | – | – | – | – | – | –
O=C(CCN1CCN(c2ccc(F)cc2)CC1)c1ccc(O)cc1 | 50 µM | 2.1 | 24.4 µM | 13 µM | 5 | 3.9 | 10.1 µM | – | – | – | – | – | – | – | – | – | – | – | – | – | –
COc1ccc(C(=O)CCNCCc2ccc(F)cc2)cc1 | 66.2 µM | 1.9 | 35.6 µM | 20.3 µM | 3.9 | 3.3 | 16.9 µM | – | – | – | – | – | – | – | – | – | – | – | – | – | –
COc1ccc(C(=O)CCNCCc2ccc(Cl)cc2)cc1 | 53.5 µM | 1 | 51.6 µM | 15.2 µM | 3.7 | 3.5 | 14.6 µM | – | – | – | – | – | – | – | – | – | – | – | – | – | –
O=C(CCN1CCN(c2ccc([N+](=O)[O-])cc2)CC1)c1ccc(O)cc1 | 34.6 µM | 1.4 | 24.8 µM | 43 µM | 2.7 | 0.8 | 13 µM | – | – | – | – | – | – | – | – | – | – | – | – | – | –
COc1ccc(C(=O)CCNc2ccc(Cl)cc2)cc1 | 146 µM | 7.8 | 18.7 µM | 16.4 µM | 3.8 | 8.9 | 38.4 µM | 7.3 µM | 2.3 | 10.2 | 26.3 µM | 63 µM | 13 µM | 24.1 | 28% | 11.2 | 14.2 µM | 19.9 | 6 µM | 9 µM | selectivity ratio [21]: 5.5
COc1ccc(C(=O)CCNCCc2ccc(C(F)(F)F)cc2)cc1 | 91.1 µM | 1.5 | 59.7 µM | 13.2 µM | 6.9 | 6.9 | 13.2 µM | 9.1 µM | 16.7 | 26.1 | 3.3 µM | 5.5 µM | 3.6 µM | 20.2 | 17% | 25 | 3.5 µM | 10 | 4.5 µM | 13.9 µM | selectivity ratio [21]: 27.7
COc1ccc(C(=O)CCNc2ccc(F)cc2)cc1 | 133 µM | 9 | 14.8 µM | 14.4 µM | 5.2 | 9.3 | 25.4 µM | 4.7 µM | 39.4 | 48.8 | 6.7 µM | 3.4 µM | 2.1 µM | 24.7 | 10% | 64.8 | 2.7 µM | 27.6 | 5.4 µM | 7.1 µM | selectivity ratio [21]: 20.1
